One data set has as its target Cannabinoid receptor 1 (Homo sapiens, UniProt P21554). The data set can be described thus: Displacement of [3H]CP55940 from recombinant human CB1 receptor expressed in human HEK293 cell membrane after 90 mins. The format is cell membranes. In short, it runs like this: (§1)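 Membranes of HEK-293 cells transfected with human recombinant CB1R (Bmax 2.5 pmol/mg protein) or CB2R (Bmax 4.7 pmol/mg protein). Test compound at increasing concentrations displaced [3H]CP55,940 over 90 min at 30 °C. Ki obtained from IC50 by Cheng–Prusoff. Means of at least three experiments run in duplicate.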
In general terms: Loss of bound radioactivity is the signal in a displacement assay; it reports binding, not function.

The target in the next data set is Cannabinoid receptor 2 (Homo sapiens, UniProt P34972). The data set can be described thus: Displacement of [3H]CP55940 from recombinant human CB2 receptor expressed in human HEK293 cell membrane after 90 mins. The format is cell membranes. In short, it runs like this: as §1
The subject of a further data set is HEK293. The data set can be described thus: Selectivity index, ratio of Ki for recombinant human CB1 receptor expressed in human HEK293 cell membrane to recombinant human CB2 receptor expressed in human HEK293 cell membrane. Type of data set: cell-based. In short, it runs like this:
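Selectivity index is Ki(CB1)/Ki(CB2). Both Ki values come from [3H]CP55,940 displacement over 90 min at 30 °C, using membranes of HEK-293 cells expressing human recombinant CB1R or CB2R, with Cheng–Prusoff conversion.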

Data set [1] relates to DU-145. Description: Antiproliferative activity against human DU145 cells at 1 uM after 4 days by XTT assay. Type of data set: functional. The following applies: DU-145, 96 h. In short, it runs like this: (§2)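 Cells kept at 37 °C, 5% CO2; seeded at 3 × 10³ cells per well, treated 3 h later with vehicle or ligand (1 µM in the four-day panel), medium and ligand renewed every two days for four days. Proliferation read by XTT staining; vehicle-treated O.D. taken as 100%. Two-tailed t-test versus vehicle.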
On the technique in general: Tetrazolium assays rely on reduction of a dye to a coloured formazan, in cell work by metabolically active cells.

Data set [2] in a line: Antiproliferative activity against human WS1 cells at 1 uM after 4 days by XTT assay. Type of data set: cell-based. The following applies: for Activity: ws1, 96 h, 1 µM. In short, it runs like this: as §2
Data set [3] concerns DU-145. Description: Antiproliferative activity against human DU145 cells at 0.1 to 1 uM after 24 hrs by SRB assay. Type of data set: functional, cell-based. The essentials: (§3)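 DU-145 cells seeded at 10,000 per well, exposed 24 h to CB2 ligands, with or without SR144528 (3 µM). Line 2 covers 0.1 to 1 µM; lines 3 and 4 use 0.3 µM. Proliferation read as O.D. by sulforhodamine B. Three independent experiments; two-tailed t-test against vehicle and against ligand plus SR144528.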
Background: Sulforhodamine B stains cellular protein and so reports cell mass.

Data set [4] deals with DU-145. Description: Antiproliferative activity against human DU145 cells at 0.3 uM after 24 hrs by SRB assay. Type of data set: functional, cell-based. In short, it runs like this: as §3
Data set [5] relates to DU-145. The data set can be described thus: Antiproliferative activity against human DU145 cells at 0.3 uM after 24 hrs by SRB assay in presence of CB2 receptor antagonist SR144528. The format is functional, cell-based. In short, it runs like this:
as §3

Data set [6] is described as follows: Antiproliferative activity against myelin basic protein-activated human lymphocytes at 0.3 uM. Type of data set: cell-based. The conditions noted are these: lymphocyte.
The test system of data set [7] is DU-145. Description: Down-regulation of CB2 receptor protein level in human DU145 cells at 0.3 uM after 24 hrs by immunoblot analysis. The format is functional, cell-based. In short, it runs like this: (§4)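 DU-145 cells incubated 24 h with ligand at 0.3 µM, with or without SR144528 at 3 µM. Cells washed in PBS, lysed at pH 7.5 in HEPES/NaCl/EDTA/NaF/vanadate/Triton buffer, and centrifuged at 12,000 g, 4 °C. 40 µg protein run on 12% SDS-PAGE and transferred to nitrocellulose. Blots probed overnight with anti-CB2, detected by HRP anti-rabbit and ECL, normalized to actin.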

The subject of data set [8] is DU-145. The data set can be described thus: Down-regulation of CB2 receptor protein level in human DU145 cells at 0.3 uM after 24 hrs by immunoblot analysis in presence of CB2 receptor antagonist SR144528. The format is functional, cell-based. The essentials: as §4
Data set [9] deals with DU-145. Description: Down-regulation of CB2 receptor protein level in human DU145 cells at 0.3 uM after 24 hrs by immunoblot analysis in presence of CB1 receptor antagonist SR141716. Type of data set: functional, cell-based.
The next data set deals with MCF7. The data set can be described thus: Antiproliferative activity against human MCF7 cells at 1 uM after 4 days by XTT assay. Type of data set: functional. The following applies: MCF7, 96 h. In short, it runs like this: as §2
The test system of the next data set is AGS. Description: Antiproliferative activity against human AGS cells at 1 uM after 4 days by XTT assay. Type of data set: functional. The conditions noted are these: 96 h. The essentials: as §2
For the next data set, the system named is T98G. The data set can be described thus: Antiproliferative activity against human T98G cells at 1 uM after 4 days by XTT assay. The format is functional. The following applies: 96 h. In short, it runs like this: as §2
Data set [10] is described as follows: Solubility of the compound in DMSO/water solution. Type of data set: physicochemical.

SMILES strings stand for the structures. Active and inactive are the calls of the source. The rule behind the calls is not given here. Where only a bound is given, the exact number is not on record here.

Chain of Cannabinoid receptor 2 (P34972 whole entry): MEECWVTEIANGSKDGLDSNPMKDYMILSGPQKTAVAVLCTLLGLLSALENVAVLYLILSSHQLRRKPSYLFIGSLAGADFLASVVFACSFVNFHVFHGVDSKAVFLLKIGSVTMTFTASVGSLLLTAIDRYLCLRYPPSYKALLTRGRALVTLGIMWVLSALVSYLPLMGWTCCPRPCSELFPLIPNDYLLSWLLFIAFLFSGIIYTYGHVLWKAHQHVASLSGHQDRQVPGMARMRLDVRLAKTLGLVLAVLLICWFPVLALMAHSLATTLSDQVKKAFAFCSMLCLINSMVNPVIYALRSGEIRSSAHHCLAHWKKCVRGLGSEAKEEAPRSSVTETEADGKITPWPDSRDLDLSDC
Chain of Cannabinoid receptor 1 (P21554 whole entry): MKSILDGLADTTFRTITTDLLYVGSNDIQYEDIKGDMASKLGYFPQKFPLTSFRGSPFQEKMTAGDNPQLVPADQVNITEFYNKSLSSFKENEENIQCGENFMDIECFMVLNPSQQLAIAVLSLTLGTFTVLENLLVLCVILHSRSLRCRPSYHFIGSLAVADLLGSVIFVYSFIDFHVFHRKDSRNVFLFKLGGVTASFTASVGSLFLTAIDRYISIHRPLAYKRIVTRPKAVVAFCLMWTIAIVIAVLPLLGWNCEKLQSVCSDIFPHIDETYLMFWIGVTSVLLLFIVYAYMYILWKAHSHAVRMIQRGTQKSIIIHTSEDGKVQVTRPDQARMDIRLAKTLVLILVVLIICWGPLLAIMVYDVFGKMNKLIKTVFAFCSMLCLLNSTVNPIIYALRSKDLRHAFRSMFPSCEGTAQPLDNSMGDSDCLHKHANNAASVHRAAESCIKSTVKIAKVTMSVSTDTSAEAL

Consider `O=C(NC1CCCCC1)c1cccnc1OCc1ccc(F)cc1`, for which the inhibition constant Ki (commonly the dissociation constant of the complex between target and ligand, obtained from inhibition or displacement) amounted to 1810 nM at Cannabinoid receptor 1 and 250 nM on Cannabinoid receptor 2. In the data set with HEK293, the Ratio Ki is 7.3.

Consider `O=C(NC1CCCCCC1)c1cc2ccccc2n(Cc2ccc(F)cc2)c1=O`, for which the inhibitory constant (Ki) on Cannabinoid receptor 1 came out at 11.6 nM; at Cannabinoid receptor 2 it was 0.25 nM. For the same compound, in the data set on HEK293, the Ratio Ki was determined as 48.

Turning to `CCCC(C)(C)c1ccc2c(c1)OC(C)(C)[C@@H]1CC=C(C)C[C@@H]21`, the inhibition constant (Ki) was determined as 117 nM on Cannabinoid receptor 1 and 1.82 nM at Cannabinoid receptor 2.

`O=C(NC1CCCCCC1)c1cc2ccccc2n(CCN2CCOCC2)c1=O`: the values for the Ki at Cannabinoid receptor 1 and at Cannabinoid receptor 2 were 206 nM and 2 nM, respectively. Also, the Ratio Ki in the data set on HEK293 is 103. For the same compound, 1 µM produced 11% inhibition in the data set with DU-145 [1]. Moreover, the Activity entry in data set [2] and in data set [6] was “Non-toxic” throughout. Besides, in the data set with DU-145 [3], the inhibition (commonly the relative decrease from the control value, in per cent) was “Active”. For the same compound, the result in the data set with DU-145 [4], with DU-145 [7] and in the data set on DU-145 [9] was Active. Besides, the result in the data set on DU-145 [5] and in the data set on DU-145 [8] was inactive.

Consider `O=C(NC1CCCCC1)c1cccn(CCN2CCOCC2)c1=O`, for which the Ki at Cannabinoid receptor 1 is over 10000 nM; at Cannabinoid receptor 2 it was 7900 nM.

As to `O=C(NC1CCCCC1)c1cccn(Cc2ccc(F)cc2)c1=O`, the Ki on Cannabinoid receptor 1 worked out at 70 nM; at Cannabinoid receptor 2, 20 nM. In addition, in the data set with HEK293, the Ratio Ki turned out to be 3.5.

For `O=C(NC1CCCCCC1)c1cccn(CCN2CCOCC2)c1=O`, the Ki on Cannabinoid receptor 1 turned out to be 950 nM; at Cannabinoid receptor 2 it was 790 nM. Besides, in the data set with HEK293, the Ratio Ki came to 1.2.

As to `O=C(NC1CCCCC1)c1cc2ccccc2n(Cc2ccccc2)c1=O`, the figures for the inhibition constant Ki on Cannabinoid receptor 1 and on Cannabinoid receptor 2 were 67 nM and 16 nM, respectively. In the data set on HEK293, the Ratio Ki was 4.2.

As to `O=C(NC1CCCCC1)c1cccn(Cc2ccccc2)c1=O`, the Ki on Cannabinoid receptor 1 is 800 nM; on Cannabinoid receptor 2 it was 200 nM. Moreover, the Ratio Ki in the data set on HEK293 was determined as 4.

Take `O=C(NC1CCCCC1)c1cc2ccccc2nc1OCc1ccc(F)cc1`: the Ki on Cannabinoid receptor 1 stood at 1200 nM; at Cannabinoid receptor 2, 130 nM. Also, the Ratio Ki with HEK293 came out at 9.2.

In the case of `O=C(NC1CCCCC1)c1c(O)c2cccnc2n(Cc2ccccc2)c1=O`, the results for the inhibition constant Ki on Cannabinoid receptor 1 and on Cannabinoid receptor 2 were 560 nM and 79 nM, respectively. Besides, the Ratio Ki with HEK293 worked out at 7.1.

Consider `O=C(NC1CCCCCC1)c1cccnc1OCc1ccc(F)cc1`, for which the figures for the inhibition constant Ki on Cannabinoid receptor 1 and at Cannabinoid receptor 2 were 100 nM and 25 nM, respectively. Also, in the data set with HEK293, the Ratio Ki was 4.

For `O=C(NC1CCCCC1)c1cccnc1OCc1ccccc1`, the Ki on Cannabinoid receptor 1 was over 10000 nM; at Cannabinoid receptor 2 it was 916 nM.

In the case of `O=C(NC1CCCCC1)c1c(O)c2cccnc2n(CCN2CCOCC2)c1=O`, the Ki at Cannabinoid receptor 1 was 64.6 nM; on Cannabinoid receptor 2, 2.4 nM. Further, in the data set with HEK293, the Ratio Ki was determined as 26.6.

In the case of `O=C(NC1CCCCCC1)c1c(O)c2cccnc2n(CCN2CCOCC2)c1=O`, the figures for the Ki on Cannabinoid receptor 1 and on Cannabinoid receptor 2 were 234 nM and 1.8 nM, respectively. Moreover, the Ratio Ki with HEK293 is 130. The inhibition at 1 µM in the data set on MCF7 worked out at 26%; in the data set on AGS, 62%; in the data set on T98G it was 15%; with DU-145 [1], 33%. For the same compound, in data set [2] (WS1 cells), the inhibition at 96 h, 1 µM came to 21%. In addition, in the data set on DU-145 [3], the inhibition result is “Active”. In addition, the outcome with DU-145 [4], in the data set with DU-145 [7] and in the data set with DU-145 [9] was Active. The result with DU-145 [5] and in the data set on DU-145 [8] was inactive. For the same compound, the Activity entry in data set [6] was “Non-toxic”.

For the compound `O=C(NC1CCCCCC1)c1cccn(Cc2ccc(F)cc2)c1=O`, the Ki on Cannabinoid receptor 1 was found to be 43 nM; at Cannabinoid receptor 2 it was 7.8 nM. The Ratio Ki with HEK293 amounted to 5.5. The inhibition at 1 µM with MCF7 amounted to 12%; in the data set with DU-145 [1], 15%. For the same compound, the Activity entry in data set [2] and in [6] was “Non-toxic” in each case. The inhibition entry in the data set on DU-145 [3] is “Active”. Also, the outcome with DU-145 [4], in the data set on DU-145 [7] and in the data set with DU-145 [9] was Active. The outcome in the data set with DU-145 [5] and in the data set with DU-145 [8] was inactive.

On to `Cc1ccc(Cn2nc(C(=O)N[C@@H]3C(C)(C)[C@@H]4CC[C@@]3(C)C4)cc2-c2ccc(Cl)c(C)c2)cc1`, for which the outcome in the data set on DU-145 [5] was inactive. Besides, the Activity entry in data set [6] is reported as “Non-toxic”. Further, in the data set with DU-145 [7], the result was Active.

With `O=C(NC1CCCCCC1)c1c(O)c2cccnc2n(Cc2ccc(F)cc2)c1=O`, in [10], the solubility entry is given as “Insoluble”.

`O=C(NC1CCCCC1)c1cc2ccccc2n(Cc2ccc(F)cc2)c1=O`: the Ki on Cannabinoid receptor 1 came out at 16.5 nM; at Cannabinoid receptor 2, 2.9 nM. For the same compound, in the data set with HEK293, the Ratio Ki came to 5.7.

Take `O=C(NC1CCCCC1)c1cc2ccccc2n(CCN2CCOCC2)c1=O`: the figures for the inhibition constant (Ki) on Cannabinoid receptor 1 and on Cannabinoid receptor 2 were 300 nM and 9 nM, respectively. In addition, the Ratio Ki with HEK293 was found to be 33.

For `O=C(NC1CCCCC1)c1c(O)c2cccnc2n(Cc2ccc(F)cc2)c1=O`, in [10], the solubility result is “Insoluble”.

Source of the values: ChEMBL document CHEMBL2021892, “Rational design, synthesis and anti-proliferative properties of new CB2 selective cannabinoid receptor ligands: an investigation of the 1,8-naphthyridin-2(1H)-one scaffold” (Eur J Med Chem, 2012).
